This is a sample that favours compounds with a hit; in the whole collection about 2.1% have one here.
SUMO1-SIM PPI: modulators of human SUMO1-mediated protein-protein interactions | 0.33% of 360,000 active | inhibition, % at 20 µM | SUMO1 binding to a labelled peptide, TR-FRET, 1 h | P63165 | AID 602429; in the data active = inhibition above about 37%
Target sequence (P63165 whole entry, looked up): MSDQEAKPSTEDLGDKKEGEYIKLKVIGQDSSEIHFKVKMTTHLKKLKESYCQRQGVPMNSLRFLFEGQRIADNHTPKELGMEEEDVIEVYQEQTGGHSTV
Scp-1 inhibitor: blocks human Scp-1 phosphatase activity | Recombinant Scp1, phosphopeptide, malachite green phosphate absorbance | inhibition, % at 20 µM | 0.88% of 340,000 active | Q9GZU7 | AID 493091;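 active = inhibition above about 50% at 20 µM, limit read from the data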;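 note: plate controls were DMSO wells with enzyme for no effect and wells lacking enzyme for full effect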
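Test system: SCP-1 catalytic domain; Buffer or medium: Acidic Tris acetate buffer with magnesium and detergent; Also added: Phosphorylated 17-residue peptide substrate; Compound: single 20 µM dose, 1% DMSO; Schedule: enzyme reaction 45 min at room temperature, colour 5 min, stabilisation 30 min; Signal: Phosphate-binding colour reagent, absorbance read at 630 nm.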
STEP block: STEP (human) phosphatase inhibition. inhibition, % at 20 µM. recombinant STEP, OMFP fluorogenic substrate, fluorescence. 0.25% of 360,000 active. P54829;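 active = inhibition at 20 µM, scaled per plate between control wells, above about 37%, limit read from the data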;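 note: 0% = DMSO with enzyme and substrate and 100% = substrate only without enzyme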
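System: isolated STEP enzyme; schedule: 20 min enzyme reaction at room temperature, protected from light; medium: Bis-Tris buffer pH 6.0, 2.5 mM DTT, 0.005% Tween 20; signal: fluorescence, 480/540 nm; dosing: single compound dose of 20 µM, 1% DMSO final; also added: OMFP substrate, 25 µM final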
GRK2 inh: blocks RNA aptamer binding to human GRK2; inhibition of aptamer binding, % at 10 µM; bead flow cytometry, FAM-aptamer displacement from GRK2; 0.59% of 330,000 active;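 active = inhibition of aptamer binding above 40%, roughly 3 SD of noise, on plates passing a quality check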;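 note: median bead fluorescence of bound FAM aptamer so fluorescent compounds give negative values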
Target sequence (P25098 whole entry, looked up): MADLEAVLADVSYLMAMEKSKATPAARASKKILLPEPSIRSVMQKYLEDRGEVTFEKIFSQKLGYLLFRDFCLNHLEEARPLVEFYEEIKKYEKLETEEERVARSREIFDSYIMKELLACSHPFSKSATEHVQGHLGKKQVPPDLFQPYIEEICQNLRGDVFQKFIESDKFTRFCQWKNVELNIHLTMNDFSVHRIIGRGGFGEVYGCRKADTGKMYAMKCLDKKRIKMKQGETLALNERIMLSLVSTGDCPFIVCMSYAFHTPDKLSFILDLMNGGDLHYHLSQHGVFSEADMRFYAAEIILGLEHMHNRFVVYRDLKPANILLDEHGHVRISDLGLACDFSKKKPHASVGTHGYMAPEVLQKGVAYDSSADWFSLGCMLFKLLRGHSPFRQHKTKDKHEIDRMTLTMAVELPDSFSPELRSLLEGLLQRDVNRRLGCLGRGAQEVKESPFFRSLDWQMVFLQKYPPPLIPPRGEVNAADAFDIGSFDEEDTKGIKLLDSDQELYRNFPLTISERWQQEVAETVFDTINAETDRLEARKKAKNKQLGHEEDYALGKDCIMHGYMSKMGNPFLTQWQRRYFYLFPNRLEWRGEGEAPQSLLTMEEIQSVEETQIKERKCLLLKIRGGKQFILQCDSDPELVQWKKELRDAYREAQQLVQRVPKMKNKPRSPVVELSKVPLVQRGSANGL
LMPTP inh: LMPTP (human) inhibition; inhibition, % at 20 µM; AID 651560; recombinant LMPTP-A, OMFP fluorogenic substrate, fluorescence intensity; 0.22% of 360,000 active; P24666;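 active = compounds that cut the enzyme signal by at least half of the control window in the single-dose screen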;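 note: plate controls were DMSO wells with enzyme plus substrate for no effect and substrate without enzyme for full effect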
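Assay system: LMPTP-A enzyme. Input: 0.625 nM LMPTP-A final. Probe or stimulus: 400 µM OMFP. Compound dosing: single 20 µM dose. Schedule: 50 min dark incubation at room temperature. Detection: fluorescence intensity of OMFP turnover product. Read-out: percent inhibition versus substrate-only and uninhibited controls. Benchmarks: no-enzyme low control, uninhibited high control.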
DNMT1 block: inhibitors of human DNMT1. 0.83% of 360,000 active. inhibition (reported as % activation of signal), % at 10 µM. P26358. AID 588458. DNMT1 molecular beacon, Hinp1I cleavage, fluorescence; in the data active = inhibition above about 50%
Scp-1 conf: confirmation of human Scp-1 phosphatase inhibitors; recombinant SCP-1 catalytic domain, phosphate release, malachite green absorbance; shares compounds with Scp-1 inhibitor; inhibition, % at 20 µM; 61% of 2,500 active;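 note: plate controls were DMSO with enzyme for no effect and buffer wells lacking enzyme for full effect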
Scp-1 MG ctr: counter-screen for Scp-1 inhibitors: colorimetric interference; shares compounds with Scp-1 inhibitor; Colorimetric interference counterscreen, malachite green absorbance 630 nm; apparent inhibition (interference), % at 20 µM; 2,500 tested, under 10 active;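 note: compounds added after enzyme reaction finished so only phosphate colour detection is probed; plate controls were DMSO wells with completed Scp-1 reaction for no effect and substrate wells lacking enzyme for full effect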
Scp-1 Tm shift: validation of human Scp-1 inhibitors by thermal shift binding. thermal shift relative to vanadate control, % at 40 µM. shares compounds with Scp-1 inhibitor. Recombinant SCP1, Sypro Orange thermal shift Tm. 25% of 1,500 active;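 active = substances whose mean melting-temperature shift, as a percentage of the reference inhibitor's shift, reaches about 5.3%, limit read from the data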;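 note: 0% = Tm of DMSO wells and 100% = Tm with sodium orthovanadate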
Starred values were filed as active, the others as inactive; . = no result shown; ! = not active in a repeat.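 Rule for the calls, unless noted: active = inhibition of at least 30% at 20 µM; inactive = the rest.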

SMILES	SUMO1-SIM PPI	Scp-1 inhibitor	STEP block	GRK2 inh	LMPTP inh	DNMT1 block	Scp-1 conf	Scp-1 MG ctr	others
COC(=O)C1=C[C@@H](C(=O)OC)[C@@H]2C3=C(C(=O)C2(C)C)[C@H](c2ccccc2)[C@@H]2C(=O)N(C)C(=O)[C@@H]2[C@@H]3C1	-6.7	-8.2	-3.0	4.0	-1.7	-3.3	.	.
COC(=O)c1ccc(S(=O)(=O)NCc2ccccn2)n1C	3.5	-11.4	-1.7	3.0	0.4	-1.4	.	.
CSc1nnc(C)c(/C=C/Nc2ccc(F)cc2F)n1	-10.6	55.0*	1.5	0.0	0.1	-16.9	65.7*	-7.9	Scp-1 Tm shift=-18.7
CCCN(CC(=O)Nc1ccccc1C)C(=O)c1cc2ccccc2oc1=O	-4.1	.	1.3	.	0.4	-6.5	.	.
O=C(CC(=O)c1ccccc1)Nc1cccc([N+](=O)[O-])c1	-29.8	.	1.5	.	0.4	-4.6	.	.
O=[N+]([O-])c1cccc(-c2cc3cccc[n+]3cc2-c2cccc([N+](=O)[O-])c2)c1	-21.5	-5.2	4.9	0.0	-0.4	0.1	.	.
CCCCCOC(=O)c1c(N)n(CCOC)c2nc3ccccc3nc12	5.2	-0.3	1.7	0.0	1.3	-15.3	.	.
Cc1cc(=O)n2c3ccccc3n(C)c2n1	5.1	-7.3	1.5	7.0	0.0	-4.0	.	.
Cc1nn(Cc2ccccc2Cl)c(C)c1NC(=O)c1noc(C(C)C)c1[N+](=O)[O-]	-8.6	63.0*	-0.6	0.0	-1.0	0.1	-113.0	-9.8
O=C(CCCCCn1c(SCc2ccncc2)nc2ccccc2c1=O)NCc1ccco1	10.4	56.0*	1.8	14.0	22.4	19.3	32.3*	-9.6	Scp-1 Tm shift=-13.0
Cc1csc(SCC(=O)NC2CCC(C)CC2)n1 (stereo not drawn)	-0.4	-0.4	-1.6	0.0	-0.1	-0.1	.	.
C[N+]1(C2CCC3CCCC2C3O)CCCCC1 (stereo not drawn)	-0.1	95.6*	-0.6	2.0	-0.4	0.6	78.3*	-20.8	Scp-1 Tm shift=-5.0
Cc1cccc(C)c1NC(=O)CN(C)C(=O)c1cccc(-n2cccc2)c1	2.9	67.6*	-1.1	10.0	4.4	18.5	46.1*	-11.2	Scp-1 Tm shift=1.6
Cc1ccc(NC(=O)CN2C(=O)CSc3ccc(S(=O)(=O)N4CCCCC4)cc32)cc1	2.1	56.0*	-2.0	0.0	1.9	-3.5	56.5*	-12.6	Scp-1 Tm shift=46.9*
O=C(NC(Cc1ccccc1)c1nc2ccccc2[nH]1)C1CC(=O)N(c2ccc3c(c2)OCCO3)C1 (stereo not drawn)	1.8	71.8*	-1.4	4.0	-0.1	-11.2	34.2*	-14.5	Scp-1 Tm shift=-5.7
CCCCn1c2c(c(=N)c3c1CCC3)CCC2	5.2	93.8*	-3.1	10.0	0.5	0.9	-11.4	-15.3
CC1=CCC(C(=O)O)C(C(=O)Nc2ccc(-c3nc4ccc(C)cc4s3)cc2)C1 (stereo not drawn)	8.8	50.0*	1.7	22.0	0.7	25.1	65.4*	-4.6	Scp-1 Tm shift=3.6
O=C(Nc1ccc(N2CCN(c3ncccc3C(F)(F)F)CC2)nc1)c1cccs1	10.0	-5.1	-0.2	0.0	2.0	-7.2	.	.
CN(Cc1ccccc1)C(=O)c1ncn(Cc2ccccc2)c1C(=O)N(C)Cc1ccccc1	-3.9	-0.2	-2.4	0.0	0.2	1.5	.	.
O=C(O)CC(NC(=O)OCc1ccccc1)c1ccccc1 (stereo not drawn)	-4.9	73.1*	3.5	0.0	-3.7	-0.8	-22.8	-21.9
CCN1C(=NCc2cc(OC)c(OC)c(OC)c2)N[C@@H](c2ccccc2)C(C(=O)OC)=C1C	2.8	54.2*	0.4	3.0	0.1	5.3	-13.4	-13.1
Cc1[nH]c2ccc(C(=O)OC(C)C(=O)NC3(C#N)CCCCC3)cc2c1C (stereo not drawn)	4.9	-9.0	-1.5	2.0	0.1	4.2	.	.
O=C1NC(=O)C(c2ccccc2)(c2ccccc2)N1	5.1	84.8*!	-3.3	1.0	-0.9	1.4	-13.9	-8.7
Cc1ccc(-c2nc3cccnc3o2)cc1NC(=O)COc1ccc(C(C)(C)C)cc1	1.0	7.6	5.7	2.0	5.8	-7.0	.	.
O=C1OC(c2cccs2)=N/C1=C\c1ccc(-c2ccccc2Cl)o1	14.9	6.5	-5.9	.	1.8	-1.6	.	.
SMILES	SUMO1-SIM PPI	Scp-1 inhibitor	STEP block	GRK2 inh	LMPTP inh	DNMT1 block	Scp-1 conf	Scp-1 MG ctr	others
O=C(Cn1c(=O)c2cccn2c2cccnc21)N1CCN(c2ccccc2F)CC1	1.2	-3.8	-1.6	0.0	0.7	-1.4	.	.
COc1ccc(-c2cc(=O)oc3c(C)c(OC(C)C(C)=O)ccc23)cc1 (stereo not drawn)	-30.2	-9.7	3.9	2.0	-0.5	-1.9	.	.
CC(=O)c1ccc(NC(=O)CN2C(=O)COc3ccc(S(=O)(=O)N4CCCC4)cc32)cc1	3.0	69.5*	-1.6	0.0	-1.0	3.1	47.0*	-7.6	Scp-1 Tm shift=11.9*
O=C1CC(C(=O)Nc2cc(Cl)ccc2Cl)n2ncnc2N1 (stereo not drawn)	-0.5	-3.9	-0.7	1.0	-1.1	4.4	.	.
NC(=O)c1cnc(Cc2c[nH]c3ccccc23)c(I)c1	1.9	.	0.8	.	-0.8	-6.4	.	.
C=C(C)C(=O)Nc1cccc(C2=NOC3(C2)C[C@H](C(N)=O)N(C(=O)c2ccccc2C(=O)c2ccccc2)C3)c1 (stereo partly drawn)	92.0*	83.7*	2.0	91.0*	-0.5	97.5*	78.2*	5.6	Scp-1 Tm shift=-1.4
COC(=O)Cn1c(=NC(=O)c2nc3ccccc3s2)sc2cc(S(N)(=O)=O)ccc21	2.7	63.7*	0.1	0.0	27.7	14.3	51.6*	-15.0	Scp-1 Tm shift=-0.2
CCN1C(=NCCOC)N[C@@H](c2cccc(C(F)(F)F)c2)C(C(=O)OC)=C1C	-1.9	56.1*	2.0	0.0	-1.7	2.1	5.1	-9.3
CCCc1ccc(C(=O)NNC(=O)c2ccc(Br)cc2)cc1	-1.9	93.9*	4.7	0.0	36.0	33.2	80.7*	-9.8	Scp-1 Tm shift=-14.0
O=C(OC1CCOC1=O)c1ccc(Cl)c(S(=O)(=O)N2CCOCC2)c1 (stereo not drawn)	10.3	52.7*	15.0	16.0	4.8	25.5	27.1	-18.9
CCOc1ccc(NC(=O)CN2C(=O)CSc3ccc(S(=O)(=O)N4CCCC4)cc32)cc1	2.5	22.9	1.7	0.0	1.1	0.1	.	.
Cc1ccc(S(=O)(=O)N2CCOCC2)cc1C(=O)Nc1ccncc1	-2.7	-4.3	1.4	0.0	-0.9	-3.7	.	.

High-throughput results from PubChem.
